# Screening data from PubChem BioAssay.
# CHO-K1 Ca ag = nonselective activator or artifact in parental CHO-K1 cells. AID 602248. Fluo-8 calcium fluorescence; scaled to maximal ATP response, vehicle zero. hit rate 0.48% among 360,000. activation, % at 3 µM; in the data active = activation above about 15%;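 note: untransfected CHO-K1 host cells lacking M1 receptor as counterscreen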
# CHO-K1 Ca antag = M1 antagonist counterscreen hit in parental CHO-K1 cells; ATP-induced calcium, Fluo-8 fluorescence; inhibition, % at 3 µM; hit rate 0.6% among 360,000; AID 602250;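 active = inhibition above a per-plate cutoff, the plate's mean sample inhibition plus 3 SD, cut at about 24% in these data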;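 note: 0% = DMSO plus EC80 ATP and 100% = DMSO alone without ATP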
# OX1R antag-1 = antagonists of human orexin 1 receptor | AID 434989 | CHO/OX1R cells, Fluo-8 calcium fluorescence, orexin A | inhibition, % at 5 µM | hit rate 0.43% among 330,000;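 active = inhibition above its plate's threshold, mean inhibition of all tested compounds on the plate plus 3 SD, cut at about 37% in these data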;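 note: 0% = orexin A challenge wells and 100% = SB-334867-A antagonist wells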
# Target sequence (O43613 whole entry, looked up): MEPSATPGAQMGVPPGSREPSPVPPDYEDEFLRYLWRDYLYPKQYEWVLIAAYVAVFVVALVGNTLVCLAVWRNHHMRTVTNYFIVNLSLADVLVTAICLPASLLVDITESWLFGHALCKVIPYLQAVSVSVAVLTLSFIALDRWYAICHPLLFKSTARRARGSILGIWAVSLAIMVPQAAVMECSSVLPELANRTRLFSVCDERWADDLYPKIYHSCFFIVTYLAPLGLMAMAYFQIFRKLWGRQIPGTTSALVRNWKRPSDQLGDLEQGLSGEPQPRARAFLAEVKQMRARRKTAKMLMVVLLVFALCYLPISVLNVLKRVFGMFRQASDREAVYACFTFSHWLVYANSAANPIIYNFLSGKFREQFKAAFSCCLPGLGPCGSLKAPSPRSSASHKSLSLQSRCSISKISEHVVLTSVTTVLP
# OX1R antag-2 = antagonists of human orexin 1 receptor (OX1R); AID 485270; inhibition, % at 6.6 µM; hit rate 1.8% among 330,000; OX1R-expressing cells, FRET antagonist read-out; in the data active = inhibition mostly above about 38%, no sharp cut-off; inactive = mostly below about 40%;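 note: 0% = agonist challenge alone and 100% = reference antagonist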
# CHO parental Ca = counter-screen for OX1R antagonists: effect in parental CHO cells; hit rate 0.63% among 330,000; inhibition, % at 5.6 µM; parental CHO-K1, ATP-induced calcium, Fluo-8 fluorescence;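 active = inhibition above that plate's mean sample inhibition plus 3 SD, cut at about 26% in these data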;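 note: 0% = ATP-challenged DMSO wells and 100% = DMSO wells without ATP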
#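 Test system: parental CHO cells; detection: calcium-sensitive Fluo-8 fluorescence; evaluation: percent inhibition of calcium signal; also added: ATP as calcium-mobilizing challenge; repeats: one well per compound; control set: ATP-challenged DMSO wells low, unchallenged DMSO wells high; compound: single nominal dose of 5.6 µM per compound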
# CHO-K1 Ca PAM = nonselective activator or artifact in parental CHO-K1 calcium assay. AID 602247. hit rate 0.02% among 360,000. activation, % at 3 µM. ATP EC20, Fluo-8 calcium fluorescence; 0% at ATP EC20, 100% at ATP max;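 active = activation above the run cutoff, the mean activation of all test compounds plus 3 SD, cut at about 40% in these data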;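 note: peak over basal fluorescence ratio in a 140 s read after ATP addition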
# * = called active by the depositor; nt = no result given. Only some compounds are listed: those with a hit (about 2.9% of all), similar ones and a draw of the others.
SMILES,CHO-K1 Ca ag,CHO-K1 Ca antag,OX1R antag-1,OX1R antag-2,CHO parental Ca,CHO-K1 Ca PAM
Cc1cc(-c2nnc(SCC(=O)Nc3ccc(Br)cc3F)n2N)n[nH]1,0,-16,-17,9,-10,-2
CCCCC[C@H]1CN(Cc2ccc(OC)cc2)C(=O)[C@@H]1CC(=O)NCc1ccccc1,2,-11,-20,-9,-25,14
O=C1CN(c2nc(-c3cccnc3)nc3sc4c(c23)CCCC4)CCN1,4,1,-32,47,-6,2
Cc1ccc(Cn2c(=N)c(C(=O)NCC3CCCO3)cc3c(=O)n4ccccc4nc32)cc1 (centres undefined),1,-17,-11,56*,-8,7
CCOc1ccccc1NC(=O)CSc1nnc(CNC(=O)c2cccs2)o1,1,-2,-3,-5,-9,-4
Cc1ccc2nc(NC(=O)C3CCN(S(=O)(=O)c4cc([N+](=O)[O-])ccc4Cl)CC3)sc2c1,5,25*,24,50,29,13
O=C1CN(C(=O)NCC(=O)N[C@@H](C(=O)O)c2ccccc2)c2ccccc2N1,1,-23,14,6,-27,15
CCOc1ccc(-c2nnc(SCC(=O)Nc3ccc4c(c3)c3ccccc3n4CC)n2N)cc1,0,4,-17,13,-19,-1
CCN(C(=O)CSc1nc2cc(S(=O)(=O)N(CC)CC)ccc2o1)C1CCS(=O)(=O)C1 (centres undefined),1,2,-21,15,-11,0
Cc1cc(C)cc(NC(=O)Nc2ccc3c(c2)N(C)C(=O)CS3)c1,13,21,11,22,34*,-2
CCn1cnc2sc(C(=O)Oc3cccc(C)c3)c(C)c2c1=O,15*,3,-23,8,-12,17
O=C(CCn1cccc1)NCc1ccc2c(c1)OCO2,0,27*,0,0,6,-5
COc1cccc(-c2cnc3c(NC=O)cc(-c4ccc(N(C)C)cc4)cn23)c1,14,25*,nt,nt,nt,4
Cc1ccccc1C(=O)Oc1ccc2ccc(O)cc2c1,12,-5,16,19,66*,21
COC(CNC(=O)C1CCCN(S(=O)(=O)c2c(C)noc2/C=C/c2cccs2)C1)OC (centres undefined),15*,-2,0,21,-11,12
O=C(CN1CCCCC1)Nc1nnc(-c2ccccc2)s1,1,-17,-10,6,-7,17
Cc1c(C(=O)Nc2ccc3c(c2)OCO3)oc2ccccc12,0,-6,-1,73*,-22,1
O=C(Nc1cc([N+](=O)[O-])ccc1N1CCCC1)c1ccco1,6,-2,-13,65*,-7,9
O=C(CCN1C(=O)/C(=C/c2ccccc2Cl)SC1=S)Nc1ccccn1,1,12,-40,65*,-13,-23
CSCCC(NC(=O)c1ccc(Cl)cc1Cl)C(=O)NCc1ccccn1 (centres undefined),0,35*,-34,-6,-13,17
Cc1ccc(S(=O)(=O)N2CCN(C(=O)CC(C)n3cncn3)CC2)cc1C (centres undefined),1,-18,-20,17,-12,22
COc1ccc2c(c1)C=C(CN1CCN(C3CCCC3)C(CCO)C1)CO2 (centres undefined),0,-19,-31,40,-8,15
Cc1ccc2sc(N3CCN(CCNC(=O)c4ccco4)CC3)nc2c1C,20*,-5,-12,14,-14,2
COCCCN1C(=O)C(CC(=O)NCCN2CCOCC2)CC(C(=O)N2CCCCCC2)=C1C (centres undefined),1,-21,nt,nt,nt,11
COc1cccc(/C=C/C(=O)OCC(=O)Nc2nnc(-c3ccccc3)o2)c1,1,2,-12,32,-12,6
SMILES,CHO-K1 Ca ag,CHO-K1 Ca antag,OX1R antag-1,OX1R antag-2,CHO parental Ca,CHO-K1 Ca PAM
CC1CC1C(=O)OCC(=O)NNC(=O)c1ccc([N+](=O)[O-])cc1 (centres undefined),0,-12,9,34*,-12,0
CC(=O)Oc1ccc2oc(/C=C/N(C)C)c([N+](=O)[O-])c2c1,1,-7,4,50*,-3,18
CCC(CC)C(=O)c1c[nH]c(C(=O)N2CCN(c3ccccc3)CC2)c1,0,-9,-22,-7,-21,10
COc1ccc(-c2cc(C(F)F)n3ncc(C(=O)N4CCc5ccccc54)c3n2)cc1,1,-13,-37,10,-17,15
Cc1ccc(S(=O)(=O)c2c(C)nn(C(C)(C)C)c2OC(=O)CC(C)C)cc1,2,-6,-12,16,31*,17
O=[N+]([O-])c1ncccc1OCc1ccc(Br)cc1F,1,-13,-17,2,0,0
CCc1nc2c(OCC(=O)c3ccc(F)cc3)cccn2c1N(C)C(=O)c1cccs1,4,26*,nt,nt,nt,-17
COc1ccc(/C=C/C(=O)NC(=S)Nc2ccccc2)cc1OC,0,-9,-16,2,-4,-8
CC(=O)c1c(C)[nH]c(C(=O)CN(C)CC(=O)Nc2ccccc2Cl)c1C,6,-7,12,32,-21,9
COc1ccc(-n2cnnc2SCC(=O)Nc2cccnc2Cl)cc1,0,3,-21,7,-16,7
COc1cc2c(cc1NC(=O)C(C)OC(=O)C1CC(=O)N(Cc3ccco3)C1)oc1ccccc12 (centres undefined),0,29*,-8,31,-19,-6
COC(=O)c1c(NC(=O)CC2SC(N)=NC2=O)sc(C)c1C (centres undefined),0,-7,-7,7,-6,10
CCCNC(=O)c1cc(C2CCCCN2C(=O)CCCc2ccccc2)on1 (centres undefined),1,25*,nt,nt,nt,-24
COc1ccc(CNc2ncnc3sccc23)cc1,12,23,10,20,45*,-19
CCOC(=O)/C=C1\SCC(=O)N1CC(=O)NC12CC3CC(CC(C3)C1)C2,0,24*,-18,6,-14,-6
COc1ccc(-c2nc3scc(-c4ccccc4)n3n2)cc1,0,-5,1,67*,-23,-4
CCOC(=O)c1c(C)[nH]c(C(=O)COC(=O)c2ccc(N3CCCC3=O)cc2)c1C,0,27*,-24,9,-8,-7
O=[N+]([O-])c1ccc(N=Nc2ncc[nH]2)cc1,-1,-8,nt,nt,nt,-8
COc1ccccc1NC(=O)c1ccccc1-c1nc(-c2ccccc2OC)no1,5,0,10,55*,-20,23
COc1ccc(C(=O)OCC(=O)NC2CCCCCC2)c(OC)c1,0,1,nt,nt,nt,-10
CCn1c2ccccc2c2cc(NC(=O)CSc3nnc(-c4ccc(OC)c(OC)c4)n3N)ccc21,0,11,9,74*,-32,-2
